In ChEMBL document CHEMBL1122293, “Synthesis, evaluation of chemical reactivity, and murine antineoplastic activity of 2-hydroxy-5-(3,4-dichlorophenyl)-6,7-bis(hydroxymethyl)-2,3-dihydro-1H- pyrrolizine bis(2-propylcarbamate) and 2-acyloxy derivatives as potential water-soluble prodrugs” (J Med Chem, 1983):
≈ marks a conversion by molar mass, not a printed value.

How the values were obtained:
[1] = tested on: P388; test: Weight difference at 50 mg/kg (ip)against P388 Lymphocytic Leukemia in mice; assay type: functional, Mus musculus
In short: (§1)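 Male CDF1 mice given 6×10^6 leukemia cells ip. Five daily ip doses beginning 24 h later, as Klucel suspension or aqueous solution. Acute toxicity on day 5; survival assessed on day 30. Weight difference reported as treated minus control (g).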

[2] = tested on: P388; test: Weight difference at 6.25 mg/kg (ip)against P388 Lymphocytic Leukemia in mice; assay type: functional, Mus musculus; in short: as §1
[3] = tested on: P388; test: Weight difference at 80 mg/kg (ip)against P388 Lymphocytic Leukemia in mice; assay type: functional, Mus musculus
In short: (§2)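 Male CDF1 mice inoculated ip with P388 leukemia cells. Nine daily ip doses beginning 24 h later, as suspensions in Klucel or water. Acute toxicity evaluated day 5. Weight difference reported as treated minus control (g).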

[4] = tested on: P388; test: Median survival time of test animals compared to controls at 10 mg/kg (ip) against P388 Lymphocytic Leukemia in mice; assay type: functional, Mus musculus
In short: (§3)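 P388 leukemia cells were given ip to male CDF1 mice. Dosing started 24 h later: nine daily ip doses given as suspensions in Klucel (hydroxypropylcellulose) or in water. Toxicity day was day 5 and evaluation was on day 30. The value is % T/C of median survival time against untreated controls, with a parallel positive-control arm.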

[5] = tested on: P388; test: Median survival time of test animals compared to controls at 100 mg/kg (ip) against P388 Lymphocytic Leukemia in mice; assay type: functional, Mus musculus
In short: (§4)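 P388 leukemia cells were inoculated ip into male CDF1 mice. Treatment began 24 h later, given ip as five daily doses, either as a Klucel (hydroxypropylcellulose) suspension or as an aqueous solution. Acute toxicity was assessed on day 5 and results were read on day 30. The value is median survival of treated versus control mice, as % T/C.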

[6] = tested on: P388; test: Median survival time of test animals compared to controls at 12.5 mg/kg (ip) against P388 Lymphocytic Leukemia in mice; assay type: functional, Mus musculus
In short: (§5)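 P388 leukemia cells inoculated ip into male CDF1 mice; ip treatment started 24 h later, five daily doses, as Klucel (hydroxypropylcellulose) suspension or aqueous solution. Acute toxicity on day 5. Day-30 median survival of treated versus control mice expressed as % T/C. Weight difference is treated minus control, in grams.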

[7] = tested on: P388; test: Median survival time of test animals compared to controls at 2.5 mg/kg (ip) against P388 Lymphocytic Leukemia in mice; assay type: functional, Mus musculus
In short: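 P388 leukemia cells given ip to male CDF1 mice; ip dosing began 24 h later, nine daily doses, as suspensions in Klucel (hydroxypropylcellulose) or water. Acute toxicity checked on day 5. Survival read on day 30 as median survival time of treated versus control mice (% T/C). Weight difference is treated minus control, in grams.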

[8] = tested on: P388; test: Median survival time of test animals compared to controls at 20 mg/kg (ip) against P388 Lymphocytic Leukemia in mice; assay type: functional, Mus musculus; in short: as §3
[9] = tested on: P388; test: Median survival time of test animals compared to controls at 25 mg/kg (ip) against P388 Lymphocytic Leukemia in mice; assay type: functional, Mus musculus; in short: as §4
[10] = tested on: P388; test: Median survival time of test animals compared to controls at 40 mg/kg (ip) against P388 Lymphocytic Leukemia in mice; assay type: functional, Mus musculus; in short: as §3
[11] = tested on: P388; test: Median survival time of test animals compared to controls at 5 mg/kg (ip) against P388 Lymphocytic Leukemia in mice; assay type: functional, Mus musculus; in short: as §3
[12] = tested on: P388; test: Median survival time of test animals compared to controls at 50 mg/kg (ip) against P388 Lymphocytic Leukemia in mice; assay type: functional, Mus musculus; in short: as §4
[13] = tested on: P388; test: Median survival time of test animals compared to controls at 6.25 mg/kg (ip) against P388 Lymphocytic Leukemia in mice; assay type: functional, Mus musculus; in short: as §4
[14] = tested on: P388; test: Median survival time of test animals compared to controls at 80 mg/kg (ip) against P388 Lymphocytic Leukemia in mice; assay type: functional, Mus musculus; in short: as §3
[15] = tested on: P388; test: Log of the tumor cell population at the end of treatment at 10 mg/kg (ip) against P388 Lymphocytic Leukemia in mice; assay type: functional, Mus musculus
[16] = tested on: P388; test: Log of the tumor cell population at the end of treatment at 100 mg/kg (ip) against P388 Lymphocytic Leukemia in mice; assay type: functional, Mus musculus
[17] = tested on: P388; test: Log of the tumor cell population at the end of treatment at 12.5 mg/kg (ip) against P388 Lymphocytic Leukemia in mice; assay type: functional, Mus musculus
[18] = tested on: P388; test: Log of the tumor cell population at the end of treatment at 20 mg/kg (ip) against P388 Lymphocytic Leukemia in mice; assay type: functional, Mus musculus
[19] = tested on: P388; test: Log of the tumor cell population at the end of treatment at 25 mg/kg (ip) against P388 Lymphocytic Leukemia in mice; assay type: functional, Mus musculus
[20] = tested on: P388; test: Log of the tumor cell population at the end of treatment at 40 mg/kg (ip) against P388 Lymphocytic Leukemia in mice; assay type: functional, Mus musculus
[21] = tested on: P388; test: Log of the tumor cell population at the end of treatment at 5 mg/kg (ip) against P388 Lymphocytic Leukemia in mice; assay type: functional, Mus musculus
[22] = tested on: P388; test: Log of the tumor cell population at the end of treatment at 50 mg/kg (ip) against P388 Lymphocytic Leukemia in mice; assay type: functional, Mus musculus
[23] = tested on: P388; test: Log of the tumor cell population at the end of treatment at 6.25 mg/kg (ip) against P388 Lymphocytic Leukemia in mice; assay type: functional, Mus musculus
[24] = tested on: P388; test: Log of the tumor cell population at the end of treatment at 80 mg/kg (ip) against P388 Lymphocytic Leukemia in mice; assay type: functional, Mus musculus
[25] = tested on: P388; test: Weight difference at 25 mg/kg (ip)against P388 Lymphocytic Leukemia in mice; assay type: functional, Mus musculus; in short: as §1
[26] = tested on: P388; test: Weight difference at 5 mg/kg (ip)against P388 Lymphocytic Leukemia in mice; assay type: functional, Mus musculus; in short: as §2
[27] = tested on: P388; test: Weight difference at 10 mg/kg (ip)against P388 Lymphocytic Leukemia in mice; assay type: functional, Mus musculus; in short: as §2
[28] = tested on: P388; test: Weight difference at 100 mg/kg (ip)against P388 Lymphocytic Leukemia in mice; assay type: functional, Mus musculus; in short: as §1
[29] = tested on: P388; test: Weight difference at 12.5 mg/kg (ip)against P388 Lymphocytic Leukemia in mice; assay type: functional, Mus musculus; in short: as §5
[30] = tested on: P388; test: Weight difference at 2.5 mg/kg (ip)against P388 Lymphocytic Leukemia in mice; assay type: functional, Mus musculus; in short: as §2
[31] = tested on: P388; test: Weight difference at 20 mg/kg (ip)against P388 Lymphocytic Leukemia in mice; assay type: functional, Mus musculus; in short: as §2
[32] = Water solubility of the compound; assay type: ADME; conditions: read-out: S
In short: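 Excess bis(carbamate) (30-60 mg) in 2 mL distilled water, vortexed 10 min, filtered through Teflon wool and diluted. UV absorbance read at 291 nm. Concentration from a linear Beer's law calibration made with a salt standard (r = 0.998).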

[33] = tested on: P388; test: Weight difference at 40 mg/kg (ip)against P388 Lymphocytic Leukemia in mice; assay type: functional, Mus musculus; in short: as §2
[34] = Half life was determined

`CC(C)NC(=O)OCc1c(COC(=O)NC(C)C)c(-c2ccc(Cl)c(Cl)c2)n2c1CCC2` showed a Weight change [1] of -5.3 g, a Weight change [2] of -2.8 g and a Weight change [3] of -4 g. For the same compound, the T/C [4] was 141%, the T/C [5] was 110% and the T/C [6] was 160%. The Log cell kill [7] was -1.52, the T/C [7] was 135% and the T/C [8] was 144%. It also gave a T/C [9] of 179%, a T/C [10] of 155% and a T/C [11] of 127%. For the same compound, the T/C [12] was 205%, the T/C [13] was 164% and the T/C [14] was 126%. For the same compound, the Log cell kill [15] was -1.44, the Log cell kill [16] was -1.4 and the Log cell kill [17] was 1.7. The Log cell kill [18] was -1.41, the Log cell kill [19] was 3.16 and the Log cell kill [20] was -1.25. The Log cell kill [21] was -1.63, the Log cell kill [22] was 5.25 and the Log cell kill [23] was 2.01. The Log cell kill [24] was -1.64, the Weight change [25] was -3.9 g and the Weight change [26] was -0.8 g. The Weight change [27] was -0.7 g, the Weight change [28] was -5.6 g and the Weight change [29] was -3.4 g. The Weight change [30] was -0.5 g, the Weight change [31] was -1.8 g and the solubility [32] was 0.00126 mM (≈ 0.608 µg/mL). For the same compound, the Weight change [33] was -2.6 g and the half-life [34] was 13 min.
For `CC(C)NC(=O)OCc1c(COC(=O)NC(C)C)c(-c2ccc(Cl)c(Cl)c2)n2c1CC(OC(=O)CCC(=O)[O-])C2.[K+]` (configuration not stated), the solubility [32] was 38.8 mM and the half-life [34] was 92 min.
